From PubChem BioAssay
TRPC4 potent: positive allosteric modulators of TRPC4, primary screen, cell-based, mouse TRPC4beta, HEK293 mu-opioid, Fluo-4 calcium; DAMGO EC20, Fluo-4 Ca2+ flux; stronger effect = higher value; Short transient receptor potential channel 4 (Mus musculus), Q9QUQ5; actives 0.42% (n = 310,000); B-score at 10 µM;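 active = B-score of calcium response area above 5 SD of library B-scores, with initial fluorescence ratio within 5 SD of library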;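 also: B-score of integrated fluorescence ratio over time as area under calcium response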
TRPC6 act: mouse TRPC6 channel activators, primary screen, cell-based, HEK293, membrane potential dye; AID 2550, 2010; actives 0.13% (n = 310,000); HEK293-TRPC6 membrane potential dye fluorescence; stronger effect = higher value; B-score at 10 µM; Short transient receptor potential channel 6 (Mus musculus), Q61143;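 active = B-score of the integrated fluorescence ratio above library mean plus 3 SD, and starting fluorescence ratio within library mean plus 5 SD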;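 also: higher score means more depolarization so channel activation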
Target sequence (Q61143 whole entry, looked up): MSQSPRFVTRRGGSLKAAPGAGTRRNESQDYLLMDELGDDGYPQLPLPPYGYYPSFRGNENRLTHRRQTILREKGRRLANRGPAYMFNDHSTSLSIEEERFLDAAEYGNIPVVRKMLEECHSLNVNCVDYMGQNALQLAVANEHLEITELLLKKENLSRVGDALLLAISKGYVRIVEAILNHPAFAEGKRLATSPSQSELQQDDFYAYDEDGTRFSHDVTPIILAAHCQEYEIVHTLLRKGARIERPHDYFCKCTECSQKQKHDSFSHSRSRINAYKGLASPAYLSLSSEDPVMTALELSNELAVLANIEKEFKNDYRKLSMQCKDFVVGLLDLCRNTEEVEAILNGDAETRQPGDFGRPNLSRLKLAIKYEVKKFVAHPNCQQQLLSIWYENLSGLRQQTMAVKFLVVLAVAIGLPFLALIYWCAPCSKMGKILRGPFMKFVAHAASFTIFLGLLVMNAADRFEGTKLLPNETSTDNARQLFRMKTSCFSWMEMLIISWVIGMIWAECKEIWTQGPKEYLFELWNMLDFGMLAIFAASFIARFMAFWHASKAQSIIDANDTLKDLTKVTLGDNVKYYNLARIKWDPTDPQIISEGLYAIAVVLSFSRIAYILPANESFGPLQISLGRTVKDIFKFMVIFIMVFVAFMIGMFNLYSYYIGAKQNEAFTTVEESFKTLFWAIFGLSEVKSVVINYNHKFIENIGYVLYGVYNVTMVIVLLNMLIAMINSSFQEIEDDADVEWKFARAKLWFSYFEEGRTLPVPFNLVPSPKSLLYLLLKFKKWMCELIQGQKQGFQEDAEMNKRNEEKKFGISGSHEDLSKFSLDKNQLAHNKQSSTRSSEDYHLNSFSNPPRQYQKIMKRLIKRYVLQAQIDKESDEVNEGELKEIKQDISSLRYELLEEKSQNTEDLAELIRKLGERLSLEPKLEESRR
TRPC4 agonist: activators of mouse TRPC4 channel, primary screen, Fluo4 calcium, HEK293 TRPC4beta/mu-opioid cells. Short transient receptor potential channel 4 (Mus musculus), Q9QUQ5. Fluo4 calcium fluorescence; stronger effect = higher value. B-score at 10 µM. actives 0.49% (n = 310,000). AID 2237, 2010;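 active = B-score above 5 SD of library B-scores, and initial fluorescence ratio not above library mean plus 5 SD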;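 also: positive B-score marks a calcium rise read as TRPC4 activation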
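Test system: HEK293 cells stably co-expressing mouse TRPC4beta and mu-opioid receptor | Schedule: Fluo4 dye loading 45 min at room temperature, 110 s recording | Measured by: Kinetic Fluo4 calcium fluorescence, 5 s baseline at 1 Hz | Evaluation: B score of integrated ratio | Controls: Buffer (low) and maximal DAMGO (high)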
TRPC6 inh: mouse TRPC6 channel inhibitors, primary screen, cell-based, HEK293, membrane potential dye; ACh-evoked depolarization; stronger effect = lower value; B-score at 10 µM; Short transient receptor potential channel 6 (Mus musculus), Q61143; actives 1.1% (n = 310,000);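 active = B-score under library mean minus 3 SD, initial fluorescence not abnormally high, positive integrated signal ratio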;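 also: B-score derived from integrated fluorescence ratio over the kinetic read; more negative B-score means stronger inhibition of depolarization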
TRPC4 inh: inhibitors of mouse TRPC4 channel, primary screen, Fluo4 calcium, HEK293 TRPC4beta/mu-opioid cells | actives 0.39% (n = 300,000) | Short transient receptor potential channel 4 (Mus musculus), Q9QUQ5 | DAMGO-evoked Fluo4 calcium flux; stronger effect = lower value | B-score at 10 µM;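 active = B-score over 3 SD under the library average, no early fluorescence shift, positive overall ratio signal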
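material = TRPC4beta/mu-opioid receptor HEK293 cell line | probe or stimulus = sequential submaximal and maximal DAMGO stimulation | compound dosing = one concentration per compound | measured by = Fluo4 Ca2+ flux fluorescence | evaluation = integrated fluorescence ratio relative to baseline, converted to per-well B score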
TRPC4 sel inh 2: second selectivity test of TRPC6 inhibitors: effect on mouse TRPC4 | inhibition, % at 10 µM | HEK293 TRPC4/MOR, membrane potential dye fluorescence; channel activated by saturating DAMGO dose | shares compounds with TRPC6 inh | actives 42% (n = 920);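 active = compounds whose fluorescence signal differed from control wells by over 3 SD, either direction, in both duplicate plates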
TRPC4 spec: mouse TRPC4 modulation by TRPC6 hits, confirmation, selectivity assay for TRPC6 inhibitor project, cell-based, HEK293 TRPC4/mu-opioid, membrane potential dye; shares compounds with TRPC6 inh; membrane potential fluorescence; activity change, negative = inhibition, % at 10 µM; actives 61% (n = 920); AID 2777, 2010;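 active = rise or fall in signal beyond 3 SD of buffer-only wells in both replicate plates, either sign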;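 also: integrated kinetic ratio of fluorescence range over baseline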
HEK293 MPD ctr 2-1: nonspecific membrane potential effects, parental HEK293, confirmation, counter-screen for TRPC6 inhibitor project, cell-based, second counter screen | signal change vs control, % at 10 µM | AID 2779, 2010 | shares compounds with TRPC6 inh | actives 31% (n = 920) | parental HEK293 membrane potential dye fluorescence; maximal acetylcholine challenge after compound addition;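 active = membrane potential signal moving either way by over 3 SD of the maximum-effect control, in both duplicate plates, meaning non-specific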
HEK293 MPD ctr-1: membrane potential modulation in parental HEK293, confirmation, counter-screen for TRPC6 inhibitor project, cell-based. shares compounds with TRPC6 inh. parental HEK293 membrane potential dye fluorescence. membrane potential signal change, % at 10 µM. actives 60% (n = 920);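 active = membrane potential signal shifting up or down by more than 3 SD of buffer-only wells, on both duplicate plates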
HEK293 MPD ctr-2: parental HEK293 membrane potential modulation, confirmation, counter-screen for TRPC6 modulator project, cell-based; shares compounds with TRPC6 inh; membrane potential dye fluorescence; membrane potential signal change, % at 10 µM; actives 51% (n = 2,400); AID 488924, 2010;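 active = membrane potential signal moves up or down beyond 5 SD from buffer-only wells, on both duplicate plates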
HEK293 MPD ctr 2-2: second counter-screen for TRPC6 modulators: effect in parental HEK293 cells; shares compounds with TRPC6 inh; inhibition, % at 10 µM; actives 14% (n = 2,400); membrane potential dye fluorescence; after compound, maximal acetylcholine stimulation;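 active = membrane potential signal drops by more than 5 SD from the mean control signal, in both duplicate plates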;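 also: plate controls were acetylcholine ECmax control wells for no effect and buffer only wells for full effect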
TRPC4 ctr mod: TRPC4 modulation by TRPC6 hit compounds, confirmation, selectivity assay for TRPC6 modulator project, cell-based, HEK293 TRPC4/mu-opioid, membrane potential dye, mouse. percent change from control (negative = decrease, positive = increase), % at 10 µM. actives 69% (n = 2,400). shares compounds with TRPC6 inh. AID 488927, 2010. membrane potential fluorescence;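 active = membrane potential signal moved up or down beyond 5 SD of buffer control wells, in both duplicate plates, actives on both sides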;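 also: plate controls were assay buffer wells for no effect and DAMGO maximal-effect wells for full effect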
TRPC4 ctr inh 2: mouse TRPC4 off-target activity of TRPC6 modulators, second screen; shares compounds with TRPC6 inh; HEK293 TRPC4/mu-opioid, membrane potential dye fluorescence; stimulated with maximal-effect DAMGO; inhibition, % at 10 µM; actives 55% (n = 2,400);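 active = drop in membrane potential signal beyond 5 SD of the control wells in both duplicate plates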;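 also: TRPC4 counter screen for TRPC6 hits run under conditions tuned for TRPC6 not TRPC4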
TRPC6 block conf: mouse TRPC6 channel inhibitors, confirmation, HEK293 cells, membrane potential dye, duplicate. shares compounds with TRPC6 inh. ACh-evoked depolarization. inhibition, % at 10 µM. actives 43% (n = 3,300). AID 488960, 2010;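 active = fluorescence ratio falls more than 5 SD below the full-stimulation control mean, in both duplicate runs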;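 also: integrated fluorescence ratio of peak minus minimum over baseline after agonist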
TRPC6 act confirm: mouse TRPC6 channel activators, confirmation, HEK293 cells, membrane potential dye, duplicate; shares compounds with TRPC6 inh; HEK293-TRPC6 membrane potential dye fluorescence, FDSS; activation, % at 10 µM; actives 11% (n = 2,800); AID 488961, 2010;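 active = ratio signal rise beyond 5 SD above unstimulated control wells' mean, seen in both duplicate runs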;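 also: plate controls were buffer EC0 wells for no effect and acetylcholine ECmax response for full effect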
The depositor's hits bear a star; i = inactive; · = no result shown. Rows were chosen to be rich in hits. Some 2.3% of all compounds tested hit in one or more screens of this group.

SMILES | TRPC4 potent | TRPC6 act | TRPC4 agonist | TRPC6 inh | TRPC4 inh | HEK293 MPD ctr-2 | HEK293 MPD ctr 2-2 | TRPC4 ctr mod | TRPC4 ctr inh 2 | TRPC6 block conf | TRPC6 act confirm | others
CN1CCN(c2nc(-c3cccnc3)nc3ccccc23)CC1 | i | i | i | -8.1* | i | -320%* | 69%* | -57%* | 66%* | 56%* | i
CC(C)C[C@@H](COc1ccccc1)N1CCN(CCc2ccccc2)CCC1=O | i | i | i | i | · | · | · | · | · | · | ·
Cn1c(=O)c2c(O)c(C=Nc3ccc(F)cc3)c(=O)n(C)c2n(C)c1=O | i | i | i | -6.6* | i | -92%* | i | -14%* | i | i | i
O=C1c2ccccc2C(=O)c2c1cccc2N1CCOCC1 | i | i | i | i | i | · | · | · | · | · | ·
C/C(=N\NC1=NCCN1)c1ccc(N)c([N+](=O)[O-])c1 | i | i | i | -6* | i | i | 108%* | i | 32%* | 48%* | i
CCOC(=O)C1CCN(S(=O)(=O)c2c(C)[nH]c(C)c2C(=O)N2CCCCC2)CC1 | i | i | i | i | i | · | · | · | · | · | ·
COC(=O)c1ccc2nc(C)cc(Nc3ccc(N(C)C)cc3)c2c1 | i | i | i | i | i | · | · | · | · | · | ·
CC(C)C(=O)NC(NC(=S)Nc1cccc2cccnc12)C(Cl)(Cl)Cl (configuration not stated) | i | i | i | i | i | · | · | · | · | · | ·
C=CCc1c(C)c(C#N)c2nc3ccccc3n2c1NCCN(C)C | i | i | i | -5.4* | i | -116%* | i | -24%* | 52%* | 54%* | i
N=c1c(C(=O)NCC2CCCO2)cc2c(=O)n3ccccc3nc2n1Cc1ccco1 (configuration not stated) | i | i | i | -5.3* | i | i | 76%* | 13%* | i | i | i
CC1(C)CC(NC(=O)c2cccc(S(=O)(=O)N(Cc3ccccc3)c3ccccc3)c2)CC(C)(C)N1 | i | i | i | i | i | · | · | · | · | · | ·
Cc1c(OCC(=O)N(C)C)ccc2c3c(c(=O)oc12)CCCCC3 | i | i | i | -11* | i | · | · | · | · | i | i | TRPC4 sel inh 2=i;TRPC4 spec=i;HEK293 MPD ctr 2-1=i;HEK293 MPD ctr-1=-0.2%*
O=C1CCC(C(=O)O)(c2ccccc2)C1 (configuration not stated) | i | i | i | -5.1* | i | i | i | i | i | i | i
O=C1CSc2ccc(S(=O)(=O)N3CCN(c4ccccc4F)CC3)cc2N1 | i | i | i | i | i | · | · | · | · | · | ·
CCc1cccc2c1Sc1ccccc1CC2N1CCNCC1 (configuration not stated) | i | i | i | -5.5* | i | i | i | i | 70%* | 50%* | i
CCCCOc1ccc(CSC(CC(=O)O)C(=O)O)cc1 (configuration not stated) | i | i | i | i | i | · | · | · | · | · | ·
COc1ccc(C(=O)N/C(=C/c2ccco2)C(=O)NC2CCS(=O)(=O)C2)cc1 (configuration not stated) | i | i | i | i | i | · | · | · | · | · | ·
CNC(=O)Cn1c(C)cc(=O)c2cccc(C)c21 | i | i | i | -6.2* | i | -398%* | i | -54%* | 30%* | i | i
CC(=O)c1ccc2cccc3c2c1N=CN3C | i | i | i | -8.9* | i | -146%* | 68%* | -66%* | 50%* | 50%* | i
O=C(CC1Sc2ncnn2C1=O)Nc1ccc(Br)cc1 (configuration not stated) | i | i | i | i | i | · | · | · | · | · | ·
CN1CCc2c1nc1ccccc1c2N (tested in a mixture with another compound) | i | i | i | i | i | · | · | · | · | · | ·
CCn1cc(Br)c(C(=O)NC(=S)Nc2ccc(C(=O)OC)cc2)n1 | i | i | i | i | i | · | · | · | · | · | ·
OCCCN=c1cc(-c2ccccc2)oc2ccc(Cl)cc12 | i | i | i | -7.3* | i | · | · | · | · | 77%* | i | TRPC4 sel inh 2=68%*;TRPC4 spec=-19%*;HEK293 MPD ctr 2-1=i;HEK293 MPD ctr-1=-386%*
Cn1cccc1/C=C1\Cc2ccccc2C1=O | i | i | i | i | i | · | · | · | · | · | ·
